Assay outcomes (PubChem BioAssay)
The list is not random: actives were taken first. Their share in the collection is about 1.3%.
PAD4 FP inh: human PAD4 inhibitors, primary screen, biochemical, fluorescence polarization, 1536-well format; Protein-arginine deiminase type-4 (Homo sapiens), Q9UM07; recombinant PAD4, RCA probe fluorescence polarization; inhibition, % at 6.36 µM; actives 0.41% (n = 330,000);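 active means percent inhibition above a cutoff equal to the mean of all tested compounds plus 3 SD, cut at about 15% in these data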;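 further: 0% = PAD4 with RCA probe and DMSO and 100% = probe without PAD4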
Target sequence (Q9UM07 whole entry, looked up): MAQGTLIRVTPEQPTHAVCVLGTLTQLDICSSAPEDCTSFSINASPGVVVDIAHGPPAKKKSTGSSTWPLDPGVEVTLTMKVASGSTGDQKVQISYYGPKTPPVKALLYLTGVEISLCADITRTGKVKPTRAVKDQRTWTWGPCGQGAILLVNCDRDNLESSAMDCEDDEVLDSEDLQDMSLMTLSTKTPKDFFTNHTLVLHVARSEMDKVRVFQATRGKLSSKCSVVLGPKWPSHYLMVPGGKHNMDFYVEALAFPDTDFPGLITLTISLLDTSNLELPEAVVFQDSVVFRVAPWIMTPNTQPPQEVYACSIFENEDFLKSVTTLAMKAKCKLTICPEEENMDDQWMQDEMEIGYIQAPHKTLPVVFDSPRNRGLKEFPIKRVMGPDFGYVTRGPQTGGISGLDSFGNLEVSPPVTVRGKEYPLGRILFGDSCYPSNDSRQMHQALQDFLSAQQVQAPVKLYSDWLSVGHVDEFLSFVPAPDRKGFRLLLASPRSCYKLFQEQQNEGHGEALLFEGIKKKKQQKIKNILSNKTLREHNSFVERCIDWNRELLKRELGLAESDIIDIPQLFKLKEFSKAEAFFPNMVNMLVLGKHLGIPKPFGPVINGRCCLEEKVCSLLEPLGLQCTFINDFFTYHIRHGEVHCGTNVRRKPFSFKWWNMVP
LYPLA1 counter: LYPLA1 inhibitors, primary screen, counter-screen for PME1 inhibitor project, biochemical, fluorescence polarization, FP-Rh probe ABPP. Acyl-protein thioesterase 1 (Homo sapiens), O75608. recombinant LYPLA1. inhibition, % at 5.9 µM. actives 0.16% (n = 320,000). AID 2174, 2009;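 active means inhibition above the mean of all tested compounds plus 3 SD, set per campaign, cut at about 14% in these data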;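 further: inhibitors block serine hydrolase probe labeling of LYPLA1 so polarization falls; 0% = enzyme with DMSO and 100% = wells lacking LYPLA1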
Fam108B inh: mouse Fam108B serine hydrolase inhibitors, primary screen, counter-screen for RBBP9 inhibitor project, biochemical, fluorescence polarization; inhibition, % at 9.51 µM; actives 0.33% (n = 300,000); recombinant Fam108B, FP-Rh probe fluorescence polarization;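 active means inhibition above the screen mean inhibition plus 3 SD, computed separately per campaign, cut at about 18% in these data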;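 further: inhibitors lower polarization as less probe binds the enzyme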
RBBP9 inhibitor: human RBBP9 inhibitors, primary screen, biochemical, fluorescence polarization, FP-Rh probe, HTS; recombinant RBBP9; actives 0.2% (n = 220,000); inhibition, % at 7.94 µM;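 active means inhibition above the campaign mean of all tested compounds plus 3 SD, cut at about 14% in these data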;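 further: plate controls were DMSO wells with RBBP9 for no effect and wells lacking RBBP9 protein for full effect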
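Assay system: recombinant human RBBP9; Reagent: Serine-hydrolase probe FP-Rh, 375 nM pre-mixing; Doses: 7.94 µM single dose, 0.794% DMSO; Incubation: 30 min then 45 min, 25 °C; Detection: fluorescence polarization (mP), excitation 525 nm, emission 598 nm; Evaluation: percent inhibition from mP, scaled between DMSO and no-protein wells.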
LYPLA2 inh: LYPLA2 inhibitors, primary screen, counter-screen for PME1 inhibitor project, biochemical, fluorescence polarization, FP-Rh probe ABPP; actives 0.38% (n = 320,000); inhibition, % at 5.9 µM; Acyl-protein thioesterase 2 (Homo sapiens), O95372; recombinant LYPLA2;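 active means inhibition above the screen-wide mean plus 3 SD, limit set per campaign, cut at about 26% in these data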;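 further: 0% = LYPLA2 with DMSO and 100% = wells lacking LYPLA2 enzyme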
PME-1 primary: PME-1 inhibitors via competitive probe labeling, primary screen, biochemical, fluorescence polarization, FP-Rh probe, HTS | recombinant PME-1 | inhibition, % at 5.9 µM | actives 0.53% (n = 320,000) | AID 2130, 2009;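 active means inhibition above the campaign mean of all compounds plus 3 SD, cut at about 26% in these data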;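 further: competitive labeling of PME-1 active site by serine hydrolase directed probe; 0% = PME-1 with DMSO and 100% = wells lacking PME-1 enzyme; inhibitors block probe labeling so polarization falls and inhibition rises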
RBBP9 confirm: human RBBP9 inhibitors, retest, confirmation, biochemical, fluorescence polarization, FP-Rh probe, triplicate | shares compounds with RBBP9 inhibitor | recombinant RBBP9 | actives 36% (n = 410) | inhibition, % at 7.94 µM;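 active means inhibition above the hit cutoff derived for the primary screen, cut at about 15% in these data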;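 further: 0% = RBBP9 with DMSO and 100% = wells lacking RBBP9 protein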
The depositor's hits bear a star.

COc1ccc(S(=O)(=O)Nc2cccc3ccc(O)cc23)cc1 was read as PAD4 FP inh -1, LYPLA1 counter 5, Fam108B inh 2, LYPLA2 inh 5 and PME-1 primary 6.
For O=C(Oc1ccc(C(=S)N2CCC(O)CC2)cc1)c1ccc(Cl)cc1 the results were PAD4 FP inh -3, LYPLA1 counter -2, Fam108B inh 1, RBBP9 inhibitor 20*, LYPLA2 inh 7, PME-1 primary 0 and RBBP9 confirm 29*.
For Oc1ccc(-c2cnns2)c(O)c1 the results were PAD4 FP inh -4, LYPLA1 counter 1, Fam108B inh 2, RBBP9 inhibitor 41*, LYPLA2 inh 3, PME-1 primary 2 and RBBP9 confirm 56*.
`CC(C)(C)OC(=O)NCCCC1=CC2=CC(=O)C(C)(OC(=O)c3ccc(Cl)nc3)C(=O)C2=CO1` (stereo not drawn) gave PAD4 FP inh 25*, LYPLA1 counter 18*, Fam108B inh 7, LYPLA2 inh 16 and PME-1 primary 25.
`COc1cc(/C=N/NC(=O)c2cccc(C)c2)ccc1OCC(=O)Nc1ccccc1` gave PAD4 FP inh -2, LYPLA1 counter -6, Fam108B inh -8, LYPLA2 inh -7 and PME-1 primary -4.
For O=c1cc(-c2c(F)c(F)c(F)c(F)c2F)oc2ccccc12 the results were PAD4 FP inh 5, LYPLA1 counter -2, Fam108B inh -11, RBBP9 inhibitor 4, LYPLA2 inh 4 and PME-1 primary 3.
`COc1ccc(NC(=O)COC(=O)C2CC3C=CC2C3)cc1` (stereo not drawn) gave PAD4 FP inh 0, LYPLA1 counter 4, Fam108B inh -2, RBBP9 inhibitor 5, LYPLA2 inh 7 and PME-1 primary -2.
For [N-]=[N+]=NCCN1CCN(CCc2ccccc2)CCC1=O the results were PAD4 FP inh -8, LYPLA1 counter 3, Fam108B inh 1, LYPLA2 inh 6 and PME-1 primary -1.
For Cc1ccc(NC(=O)COC(=O)CCc2nc3ccccc3c(=O)[nH]2)cc1Cl the results were PAD4 FP inh 0, LYPLA1 counter 1, Fam108B inh 4, RBBP9 inhibitor -5, LYPLA2 inh 2 and PME-1 primary -2.
Screening COc1ccccc1CCC(=O)N1CCN(S(=O)(=O)c2cc(C(F)(F)F)ccc2Cl)CC1 returned PAD4 FP inh -9, LYPLA1 counter -1, LYPLA2 inh 1 and PME-1 primary -2.
CCN1CCN(C(=O)C2(NC(=O)Nc3ccccc3Cl)CCCCC2)CC1 was read as PAD4 FP inh 1, LYPLA1 counter -2, Fam108B inh 0, RBBP9 inhibitor 16*, LYPLA2 inh 10, PME-1 primary -3 and RBBP9 confirm 2.
Screening O=C1c2ccccc2C(=O)N1/N=C/c1ccc(O)c(O)c1O returned RBBP9 inhibitor 20* and RBBP9 confirm 45*.
For CC1(C)CC(=O)C(C=NCCN2CCN(C(=O)c3ccc(F)cc3)CC2)=C(O)C1 the results were PAD4 FP inh -3, LYPLA1 counter 0, Fam108B inh 0, RBBP9 inhibitor 15*, LYPLA2 inh 5, PME-1 primary -1 and RBBP9 confirm 8.
For Oc1ccc(-c2csc(Nc3ncccn3)n2)c(O)c1 the results were PAD4 FP inh -4, LYPLA1 counter 0, Fam108B inh 0, RBBP9 inhibitor -7, LYPLA2 inh -7 and PME-1 primary 0.
Screening COc1ccc(-c2cc3ccccc3[nH]2)cc1 returned PAD4 FP inh -1, LYPLA1 counter 3, Fam108B inh 3, RBBP9 inhibitor 17*, LYPLA2 inh 1, PME-1 primary 0 and RBBP9 confirm 4.
For Cc1noc(N)c1C1(O)C(=O)N(C(C)C)c2ccccc21 (stereo not drawn) the results were PAD4 FP inh -6, LYPLA1 counter -2, Fam108B inh 1, RBBP9 inhibitor 16*, LYPLA2 inh -6, PME-1 primary -4 and RBBP9 confirm 10.
`CC(=O)C(=Nc1ccc(Cl)cc1Cl)NNc1cccc(Cl)c1` gave PAD4 FP inh 2, LYPLA1 counter 2, Fam108B inh 9, RBBP9 inhibitor 32*, LYPLA2 inh 2, PME-1 primary 12 and RBBP9 confirm 0.
Screening Oc1[nH]c2ccccc2c1C=Nc1ccc2c(c1)OCO2 returned PAD4 FP inh 3, LYPLA1 counter 0, Fam108B inh 2, RBBP9 inhibitor -2, LYPLA2 inh -1 and PME-1 primary 31*.
`COC(=O)COc1cccc2c(=O)n(CC(=O)NCCc3ccccc3)ccc12` gave PAD4 FP inh -3, LYPLA1 counter 3, Fam108B inh 5, RBBP9 inhibitor 18*, LYPLA2 inh 0, PME-1 primary 12 and RBBP9 confirm 12.
Cn1ncc(Br)c1NC(=O)CSc1ccc(Cl)cc1 was read as PAD4 FP inh -1, LYPLA1 counter -1, Fam108B inh -3, RBBP9 inhibitor 18*, LYPLA2 inh 8, PME-1 primary 0 and RBBP9 confirm 3.
For O=C(NC1C(=O)NNC1c1ccc(Cl)cc1)c1ccc(F)cc1 (stereo not drawn) the results were PAD4 FP inh -11, LYPLA1 counter -6, Fam108B inh -2, RBBP9 inhibitor -15, LYPLA2 inh 37* and PME-1 primary 4.
`CC1(C)OC(C)(C)/C(=C/Nc2ccc(O)cc2)C1=O` gave PAD4 FP inh -1, LYPLA1 counter 4, Fam108B inh 12, RBBP9 inhibitor 20*, LYPLA2 inh 18, PME-1 primary 10 and RBBP9 confirm 9.
Screening Cc1cc(=O)n2[nH]c(=O)c(N=Nc3ccccc3)c2[nH]1 returned PAD4 FP inh -4, LYPLA1 counter -1, Fam108B inh 3, RBBP9 inhibitor 16*, LYPLA2 inh 5, PME-1 primary -2 and RBBP9 confirm 38*.
Screening COc1ccc(CN(CCN(C)C)c2ccccn2)cc1 returned PAD4 FP inh -5, LYPLA1 counter 1, Fam108B inh 0, RBBP9 inhibitor -3, LYPLA2 inh -3 and PME-1 primary 3.
Screening Cc1cc(NC(=O)CCC(=O)N(Cc2ccc(F)cc2)C(C(=O)NC2CCCC2)c2ccco2)no1 (stereo not drawn) returned PAD4 FP inh 5, LYPLA1 counter -4, Fam108B inh 1, LYPLA2 inh -4 and PME-1 primary 0.
For CCn1c(N2CCN(C(=S)Nc3ccc(OC)cc3)CC2)nc2ccccc21 the results were PAD4 FP inh -1, LYPLA1 counter 1, Fam108B inh 2, RBBP9 inhibitor -4, LYPLA2 inh 7 and PME-1 primary 4.
For COC(=O)c1cc(NC(=S)N2CCN(C(=O)C3CCCO3)CC2)cc(C(=O)OC)c1 (stereo not drawn) the results were PAD4 FP inh 3, LYPLA1 counter -6, Fam108B inh -4, RBBP9 inhibitor 21*, LYPLA2 inh 2, PME-1 primary -4 and RBBP9 confirm 3.
